Measurements reported in ChEMBL document CHEMBL2311478, “Macrolactonolides: a novel class of anti-inflammatory compounds” (Bioorg Med Chem, 2013).
Values after ≈ are worked out from the molar mass of the structure shown. Active and inactive are the calls of the source. No cut-off for these calls is given here.

Experiments:
[1] = Ratio of drug AUC lung to blood in Balb/c mouse at 2 mg/kg, administered intranasally; details: lung and blood, inhaled or intranasal
Rattus norvegicus [2] = test: Antiinflammatory activity against ovalbumin-induced airway allergic Brown-Norway rat model assessed as decrease of total cell in bronchoalveolar lavage fluid at 32 mg/kg administered intranasally as dry powder measured on day 29 after ovalbumin challenge (reference value: 53.1%); format: functional, Lung; design: scale not given: the % may be the effect or the level left
Escherichia coli = test: Antibacterial activity against Escherichia coli ATCC 25922 by broth microdilution method; format: functional
Summary of the method: (§1)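 CLSI broth microdilution with double dilutions in 96-well plates. For streptococci, 5% horse serum replaced lysed blood in the medium. Inocula were grown on Columbia agar with 5% sheep blood for streptococci, Mueller–Hinton chocolate agar for H. influenzae, and Mueller–Hinton agar for staphylococci. Read-out is MIC in mg/L.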

PBMC [3] = test: Antiinflammatory activity in human PBMC assessed as inhibition of LPS-induced IL-8 production after 6 hrs; format: functional, cell-based
Summary of the method: (§2)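 Thawed cryopreserved human PBMCs were preincubated 1 h at 37 °C, 5% CO2, then exposed to test compound for 1 h before LPS, anti-CD3 or PHA stimulation. Supernatants were collected at 6, 24 or 48 h according to each cytokine's peak, and cytokines quantified by Luminex multiplex bead assay. 10-point titration starting at 20 µM, in duplicate, with constant DMSO. Parallel Alamar Blue cytotoxicity check under 48 h PHA.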

[4] = Half life in Balb/c mouse lung at 2 mg/kg, administered intranasally; format: ADME, organism-based; design: dose 2 mg/kg; details: inhaled or intranasal
Summary of the method: (§3)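 Male Balb/c mice (21–25 g) dosed intranasally with freshly prepared formulation in 1% DMSO plus 0.125% CMC. Terminal bleeding and lung collection from 5 min to 72 h. K2EDTA blood taken as blood aliquots or spun for plasma. Lung homogenised 1:5 in water. Samples were protein-precipitated with acetonitrile/methanol (2:1) plus roxithromycin internal standard and quantified by LC–MS/MS. LLOQ 0.5 ng/mL (blood/plasma) and 2.5 ng/mL (lung).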

PBMC [5] = test: Antiinflammatory activity in human PBMC assessed as inhibition of LPS-induced TNFalpha production after 6 hrs; format: functional, cell-based
Summary of the method: as §2

Rattus norvegicus [6] = test: Antiinflammatory activity against ovalbumin-induced airway allergic Brown-Norway rat model assessed as decrease of eosinophils in bronchoalveolar lavage fluid at 32 mg/kg administered intranasally as dry powder measured on day 29 after ovalbumin challenge (reference value: 53.1%); format: functional, Lung; design: scale not given: the % may be the effect or the level left
PBMC [7] = test: Antiinflammatory activity in human PBMC assessed as inhibition of PHA-induced MCP-1 production after 24 hrs; format: functional, cell-based
Summary of the method: as §2

PBMC [8] = test: Antiinflammatory activity in human PBMC assessed as inhibition of PHA-induced IL-13 production after 24 hrs; format: functional, cell-based
Summary of the method: as §2

PBMC [9] = test: Antiinflammatory activity in human PBMC assessed as inhibition of anti-CD3-induced IL-1beta production after 48 hrs; format: functional, cell-based
Summary of the method: as §2

[10] = Drug uptake in mouse J774A1 cells assessed as compound retention at 10 uM after 3 hrs by LC-MS/MS method; format: ADME, cell-based; details: j774.a1, 3 h
Summary of the method: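 J774A.1 cells were loaded with 10 µM compound for 3 h in DMEM/25 mM Hepes, then incubated 3 h in fresh medium. Cells were washed, lysed in 0.5% Triton X-100 and analysed by LC–MS/MS. Retention is the percentage of the initially accumulated amount remaining. Triplicates, mean ± SD from one representative experiment.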

[11] = AUC (0 to infinity) in Balb/c mouse blood at 2 mg/kg, administered intranasally; format: ADME, organism-based; design: time infinity, dose 2 mg/kg, route nasal; details: whole blood, inhaled or intranasal
Summary of the method: as §3

PBMC [12] = test: Antiinflammatory activity in human PBMC assessed as inhibition of PHA-induced MIP1alpha production after 6 hrs; format: functional, cell-based
Summary of the method: as §2

PBMC [13] = test: Antiinflammatory activity in human PBMC assessed as inhibition of PHA-induced IL-5 production after 48 hrs; format: functional, cell-based
Summary of the method: as §2

Staphylococcus aureus [14] = test: Antibacterial activity against efflux mediated macrolide-resistant Staphylococcus aureus PK1 by broth microdilution method; format: functional
Summary of the method: (§4)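 MICs by CLSI broth microdilution with double dilutions, except that Streptococcus medium used 5% horse serum in place of lysed blood. Bacteria were pre-grown on Columbia agar with 5% sheep blood (streptococci) or Mueller–Hinton agar (staphylococci).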

PBMC [15] = test: Antiinflammatory activity in human PBMC assessed as inhibition of PHA-induced IL-6 production after 6 hrs; format: functional, cell-based
Summary of the method: as §2

[16] = AUC (0 to infinity) in Balb/c mouse plasma at 2 mg/kg, administered intranasally; format: ADME, organism-based; design: time infinity, route nasal, dose 2 mg/kg; details: inhaled or intranasal
Summary of the method: as §3

PBMC [17] = test: Antiinflammatory activity in human PBMC assessed as inhibition of PHA-induced IL-3 production after 48 hrs; format: functional, cell-based
Summary of the method: as §2

[18] = Cmax in Balb/c mouse blood at 2 mg/kg, administered intranasally; format: ADME, organism-based; design: dose 2 mg/kg, route nasal; details: whole blood, inhaled or intranasal
Summary of the method: as §3

Rattus norvegicus [19] = test: Antiinflammatory activity against ovalbumin-induced airway allergic Brown-Norway rat model assessed as decrease of neutrophils in bronchoalveolar lavage fluid at 32 mg/kg administered intranasally as dry powder measured on day 29 after ovalbumin challenge; format: functional, organism-based; design: dose 32 mg/kg
Summary of the method: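 Brown-Norway rats sensitised by OVA injection on day 1, boosted on days 14 and 20. Treatment with 32 mg/kg or air control on day 27, followed 1 h later by 60 min OVA inhalation challenge. BAL cells differentiated about 48 h post-challenge (day 29). Comparison was against a sensitised, challenged, untreated group. Mean + SD, n = 10, Dunnett test.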

Enterococcus faecalis = test: Antibacterial activity against Enterococcus faecalis ATCC 29213 by broth microdilution method; format: functional
Summary of the method: as §1

Staphylococcus aureus [20] = test: Antibacterial activity against inducible-resistant to macrolide, licosamide and streptogramin Staphylococcus aureus 90265/97 by broth microdilution method; format: functional
Summary of the method: as §4

PBMC [21] = test: Antiinflammatory activity in human PBMC assessed as inhibition of PHA-induced IFNgamma production after 24 hrs; format: functional, cell-based
Summary of the method: as §2

PBMC [22] = test: Antiinflammatory activity in human PBMC assessed as inhibition of PHA-induced IP-10 production after 24 hrs; format: functional, cell-based
Summary of the method: as §2

CC[C@H]1OC(=O)[C@H](C)[C@@H](O[C@H]2C[C@@](C)(OC)[C@@H](O)[C@H](C)O2)[C@H](C)[C@@H](O[C@@H]2O[C@H](C)C[C@H](N(C)C)[C@H]2O)[C@](C)(O)C[C@@H](C)CN(CCCNC(=O)[C@H]2[C@H](C)C[C@H]3[C@@H]4CCC5=CC(=O)C=C[C@]5(C)[C@@]4(F)[C@@H](O)C[C@@]32C)[C@H](C)[C@@H](O)[C@]1(C)O
lung-to-blood AUC ratio [1]: 53
Activity (Rattus norvegicus [2]): 43.6%
MIC (Escherichia coli): > 64 µg/mL
EC50 (PBMC [3]): 9000 nM
half-life [4]: 20 h
EC50 (PBMC [5]): 3000 nM
Activity (Rattus norvegicus [6]): 43.6%
EC50 (PBMC [7]): 19000 nM
EC50 (PBMC [8]): 420 nM
EC50 (PBMC [9]): 30 nM
Drug uptake [10]: Active
AUC(0-inf) [11]: 181 ng·h/mL
EC50 (PBMC [12]): 2630 nM
EC50 (PBMC [13]): 606 nM
MIC (Staphylococcus aureus [14]): > 64 µg/mL
EC50 (PBMC [15]): 4030 nM
AUC(0-inf) [16]: 181 ng·h/mL
EC50 (PBMC [17]): 1270 nM
Cmax [18]: 169 ng/mL
Activity (Rattus norvegicus [19]): Active
MIC (Enterococcus faecalis): 64 µg/mL (≈ 56.3 µM)
MIC (Staphylococcus aureus [20]): > 64 µg/mL
EC50 (PBMC [21]): 67 nM
EC50 (PBMC [22]): > 20000 nM
